# Assay outcomes: PubChem, several laboratories
# DNMT1 inh = DNMT1 (human) enzyme inhibition; AID 588458; DNMT1 molecular beacon, Hinp1I cleavage, fluorescence; 360,000 tested, 0.83% active; inhibition (reported as % activation of signal), % at 10 µM; P26358
# Casp6 inh = inhibitors of human caspase-6. 350,000 tested, 0.53% active. P55212. purified caspase-6, Z-VEID-R110 cleavage fluorescence. inhibition, % at 12.5 µM;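 active = mean inhibition across replicates at least about 35%, with every replicate also reaching that limit, limit read from the data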
# NSD2 inh = inhibitors of human histone methyltransferase NSD2 | O96028 | NSD2 peptide methylation, AlphaScreen, 120 min | inhibition, % at 12.5 µM | 310,000 tested, 0.54% active | AID 743445
# NS3 helicase inh = HCV NS3 helicase inhibition; inhibition, % at 10.9 µM; AID 1800; NS3 helicase DNA unwinding, Cy5 molecular beacon fluorescence; 290,000 tested, 0.56% active;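 active = inhibition above the mean of all tested compounds plus 3 SD, set per campaign, cut at about 35% in these data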
#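 Control set: DMSO versus 110 µM thioflavine S; Material: NS3 helicase fragment of HCV; Measured by: Cy5 fluorescence at 0 and 60 min, beacon hairpin quenching; Read-out basis: percent inhibition from t60/t0 fluorescence ratio; Times: reaction time 60 min, 25 °C; Repeats: single replicate; Compound dosing: single dose, 10.9 µM nominal final, DMSO 0.8% final.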
# DNMT1 interf DR = counter-screen for DNMT1 inhibitors: spectral interference, dose response. shares compounds with DNMT1 inh. molecular beacon fluorescence. IC50, µM. 200 tested, under 10 active. AID 602382; call rule not given here
# DNMT1 inh conf = confirmation of human DNMT1 inhibitors | 2,300 tested, 8% active | inhibition, % at 10 µM | shares compounds with DNMT1 inh | DNMT1 molecular beacon HinP1I cleavage, fluorescence;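 active = average inhibition of at least 30% in the single-concentration confirmation test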
# Beacon interf = counter-screen for DNMT1 inhibitors: spectral interference; shares compounds with DNMT1 inh; DNMT1 molecular beacon spectral interference counterscreen, fluorescence 485/520; activation (fluorescence interference), % at 10 µM; 2,300 tested, 1% active; AID 602387;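 active = activation of at least 30% at 10 µM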;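 also: DNMT1 catalytic domain with a HinP1I cleavage step and a FAM/dabcyl DNA beacon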
# Numbers stand for hits; i = inactive; nt = not tested or not shown; ! = not active in a repeat. Most compounds without a hit are left out; they make up all but 1.5% or so of the library. Rule as the data show it, unless noted: active = inhibition above about 50%; inactive = the rest.
SMILES,DNMT1 inh,Casp6 inh,NSD2 inh,NS3 helicase inh,DNMT1 inh conf,Beacon interf,others
O=C(CCc1nc2ccccc2c(=O)[nH]1)Nc1ccc(F)cc1,i,i,i,i,nt,nt,
CSc1nnc2c3cc(C)ccc3n(Cc3ccccc3)c2n1,77,nt,i,i,i,i,
CCOC(=O)N1CCC(NC2CCCCCCC2)CC1,i,nt,i,i,nt,nt,
COC(=O)c1ccccc1NC(=O)c1noc2c1CCC2,99,nt,i,nt,i,i,
C[C@@H]1CCCCO[C@H](CN(C)C(=O)C2CCCCC2)[C@@H](C)CN([C@@H](C)CO)C(=O)c2cc(NC(=O)C3CCCCC3)ccc2O1,nt,i,nt,nt,nt,nt,
NS(=O)(=O)c1ccc(N/N=C/c2ccccc2Br)cc1,i,i,i,i,nt,nt,
Cc1cccc(N2CCN(S(=O)(=O)c3ccc4c(c3)C(C)(C)C(=O)N4C)CC2)c1C,76,i,nt,i,i,i,
CCNC(=O)Nc1ccc2c(c1)C(=O)N(C)[C@@H]1CC[C@H](CC(=O)Nc3ccccc3)O[C@H]1CO2,nt,i,nt,nt,nt,nt,
CCOC(=O)c1c(NC(=O)COC(=O)Cn2c(C)nc3ccccc32)sc2c1CCCC2,65,nt,i,i,i,i,
Cc1ccc(C(=O)Nc2ccc(N3CCCC3)cc2)c(C)c1,54,i,i,i,i,i,
COc1ccc(NC(=O)CSc2nc3c(cc2C#N)CN(C)CC3)cc1,71,nt,i,nt,i,i,
COc1cc(/C=C(\C#N)c2nc3ccccc3s2)ccc1OCC(=O)Nc1ccccc1,57,nt,nt,i,i,i,
NC(=S)Nc1cccc(-c2n[nH]c(=S)o2)c1,i,i,i,i,nt,nt,
CCOC(=O)/C(C#N)=C/c1ccc(OCC(=O)Nc2ccc(C)c(C)c2)c(OC)c1,54,nt,i,i,i,i,
O=C1NN(c2ccccc2)C(=O)/C1=C/c1ccc(-c2ccc(C(=O)O)cc2)o1,78,i,i,i,i,i,DNMT1 interf DR=i
C#Cc1ccc([C@@H]2C=C(C(=O)O)O[C@H](OCC)[C@H]2CCCO)cc1,52,i,nt,nt,i,i,
COc1cc(S(=O)(=O)NCCOC23CC4CC(CC(C4)C2)C3)c(OC)cc1Cl,107,i,i,i,i,i,
Cc1ccc2nc(NC(=O)c3ccc(S(=O)(=O)N4CCCc5ccccc54)cc3)sc2c1,95,nt,i,i,i,i,
C[C@@H]1CN([C@@H](C)CO)S(=O)(=O)c2ccc(C3=CCCCC3)cc2O[C@H]1CN(C)C(=O)CN(C)C,nt,i,nt,nt,nt,nt,
CCOC(=O)c1c(C)oc2c1cc(O)c1ccccc12,i,nt,nt,i,nt,nt,
O=C(Nc1ccc(-c2nc3ccccc3s2)c(O)c1)C1=COCCO1,70,nt,i,i,i,i,
CCOCCCNC(=O)c1ccccc1SCC,52,nt,i,i,i,i,
COc1ccc2c(c1)C(=O)N(c1ccccc1)C(=O)C2,i,nt,nt,i,nt,nt,
C[C@H](CO)N1C[C@H](C)[C@@H](CN(C)C(=O)Cc2ccccc2)OCCCC[C@H](C)Oc2ccc(NC(=O)Nc3ccc4c(c3)OCO4)cc2C1=O,nt,i,nt,nt,nt,nt,
CC1(C(=O)NNC(=O)c2ccc(=O)oc2)CC1Br (stereo not drawn),75,42,i,i,i,i,
SMILES,DNMT1 inh,Casp6 inh,NSD2 inh,NS3 helicase inh,DNMT1 inh conf,Beacon interf,others
CC(C)(C)CC(=O)Nc1cccc2c1CCCC2,61,nt,i,i,32,i,DNMT1 interf DR=i
Cc1cccc(C)c1OCC(=O)Nc1cccc(-c2nnc(-c3ccccc3)o2)c1,i,nt,i,i,nt,nt,
O=C(COC(=O)c1cccc(S(=O)(=O)N2CCN(c3ccccc3)CC2)c1)NCc1ccco1,68,nt,i,i,i,i,
Cc1cccc(C(=O)N=c2c(C#N)cc3c(=O)n4cccc(C)c4nc3n2Cc2ccco2)c1,51!,i,nt,i,i,i,
CCc1nc2sc3ccccc3c(=O)c2c(=O)n1Cc1ccco1,88,nt,i,i,i,i,
O=C(Nc1ccc2c(c1)OCO2)N[C@@H]1CC[C@@H](CCNC(=O)C2CCC2)O[C@H]1CO,nt,i,nt,nt,nt,nt,
COc1cc(/C=C(\CC(=O)O)c2nc3ccccc3s2)ccc1OCC(=O)Nc1ccccc1F,i,i,i,nt,nt,nt,
Cc1ccc(/C=C/C(=O)Nc2nnc(SCc3ccc(C#N)cc3)s2)o1,i,i,i,i,i,i,
CC(C)(C)OC(=O)NCc1ccc(NC(=O)c2nc[nH]c2C(=O)NCCCCNC(=O)c2[nH]cnc2C(=O)Nc2ccc(CNC(=O)OC(C)(C)C)cc2)cc1,61,nt,nt,nt,i,i,
Cc1nc(NCc2ccc3c(c2)OCO3)c2nnn(Cc3ccccc3)c2n1,55,nt,nt,i,i,i,
O=C1N(Cc2cccc(Cl)c2)C[C@@H]2C[C@@H](c3cccn3-c3cccnc3)N3CCC[C@@]123,78,i,i,i,i,i,
Cc1cccn2c(=O)c3cc(C(N)=S)c(=N)n(CCCOC(C)C)c3nc12,62,nt,i,i,i,i,
O=C(NCc1ccc(F)cc1)[C@H]1[C@H](CO)[C@H]2Cn3c(cccc3=O)[C@@H]1N2Cc1ccncc1,nt,i,nt,nt,nt,nt,
CCCc1c(C)[nH]c2ccc(C(=O)O)cc2c1=S,93,i,nt,i,i,i,
CC(=O)c1ccc(C(=O)Nc2sc3c(c2C(N)=O)CCN(Cc2ccccc2)C3)cc1,84,i,nt,i,i,i,
Cc1ncc(CO)c2c1Oc1nc(-c3ccccc3)nc(SCC(=O)Nc3cccc(O)c3)c1C2,i,i,i,i,nt,nt,
C[C@H](CO)N1C[C@H](C)[C@@H](CN(C)C(=O)C2CCCCC2)OCCCC[C@H](C)Oc2ccc(NC(=O)Nc3ccc(C(F)(F)F)cc3)cc2C1=O,nt,i,nt,nt,nt,nt,
CS(=O)(=O)c1ccc(C(=O)Nc2ccc(N3CCCC3)cc2)c(Cl)c1,i,i,i,i,nt,nt,
C/C(=N\NC(=O)c1cccc(F)c1)c1ccc(NC(=O)Cc2ccccc2)cc1,i,i,i,i,nt,nt,
Cc1sc2ncnc(NC(C)C(=O)O)c2c1C (stereo not drawn),55,i,i,i,i,i,
C[C@H]1CN([C@@H](C)CO)S(=O)(=O)c2ccc(C#CC(C)(C)O)cc2O[C@@H]1CN(C)C,nt,i,nt,nt,nt,nt,
O=c1cc(-c2ccco2)oc2c1ccc1ccccc12,65,nt,i,i,i,i,
CCn1cnc2c1c(=O)n(CC(=O)OC)c(=O)n2Cc1ccccc1,i,i,i,i,nt,nt,
Cn1cnc([N+](=O)[O-])c1S(=O)(=O)Oc1ccccc1,i,i,nt,nt,nt,nt,
C/C=C/C=C/C(=O)[C@@H]1[C@@H]([C@]2(C)OC(=O)C(C)=C2O)[C@H]2/C(=C(O)/C=C/C=C/C)C(=O)[C@]1(C)C(=O)C2(C)O (stereo partly drawn),85,i,nt,nt,61,i,DNMT1 interf DR=i
